# In ChEMBL document CHEMBL5303300, “EUbOPEN Chemogenomics Library - Multiplex” (2023):
# Several values for one entry are separate records, joined by “and”; a condition that tells them apart may be missing. Equal values may be shown once.
# Experiments:
# Type in all cases: toxicity, cell-based
# [1] = tested on: U2OS; assay: Multiplex assay against U2OS; conditions: human, number of replicates 2
# How it was run: (§1)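 On a CQ1 microscope at 37°C and 5% CO2, live cells were imaged after compound addition. They had been stained at seeding with Hoechst33342, BioTracker Green Microtubule Cytoskeleton Dye, MitoTracker Red and Annexin V Alexa Fluor 680. CellPathfinder machine-learning gating assigned cells to Hoechst high-intensity objects or normal cells, normal cells to healthy, pyknosed or fragmented nuclei, and pyknosed cells to mitotic or apoptotic. Tubulin, mitochondrial-mass and membrane-permeability phenotypes are per cents of healthy-nucleus cells.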
# [2] = tested on: Fibroblast; assay: Multiplex assay against human fibroblast; conditions: number of replicates 2; how it was run: as §1
# [3] = tested on: HEK-293T; assay: Multiplex assay against HEK293T; conditions: human, number of replicates 2; how it was run: as §1
# [4] = 12 h, 1 µM, compound concentration 1 uM
# [5] = 12 h, 10 µM, compound concentration 10 uM
# [6] = 24 h, 1 µM, compound concentration 1 uM
# [7] = 24 h, 10 µM, compound concentration 10 uM
# [8] = 48 h, 1 µM, compound concentration 1 uM
# [9] = 48 h, 10 µM, compound concentration 10 uM
smiles,measurement,setting,value
CCc1ncnc(N2CCN(C(C)=O)CC2)c1C#Cc1ccc(N)nc1.Cl.Cl,Population Apoptotic (%),[1]; [4],100% and 70%
same,Population Fragmented Nuclei (%),[1]; [4],19% and 10%
same,Population Healthy Nuclei (%),[1]; [4],69% and 80%
same,Population Hoechst High Intensity Objects (%),[1]; [4],0%
same,Population Membrane Permeable-Phenotype (%),[1]; [4],0%
same,Population Mitochondria Different-Phenotype (%),[1]; [4],0%
same,Population Normal (%),[1]; [4],100%
same,Population Pyknosed Nuclei (%),[1]; [4],11% and 9%
same,Population Tubulin-Different-Phenotype (%),[1]; [4],55% and 90%
same,Population Apoptotic (%),[1]; [5],50% and 55%
same,Population Fragmented Nuclei (%),[1]; [5],18% and 10%
same,Population Healthy Nuclei (%),[1]; [5],72%
same,Population Hoechst High Intensity Objects (%),[1]; [5],0%
same,Population Membrane Permeable-Phenotype (%),[1]; [5],4% and 3%
same,Population Mitochondria Different-Phenotype (%),[1]; [5],2% and 4%
same,Population Mitotic Cells (%),[1]; [5],50% and 44%
same,Population Normal (%),[1]; [5],100% and 99%
same,Population Pyknosed Nuclei (%),[1]; [5],9% and 17%
same,Population Tubulin-Different-Phenotype (%),[1]; [5],87% and 58%
same,Population Apoptotic (%),[1]; [6],55% and 56%
same,Population Fragmented Nuclei (%),[1]; [6],9% and 7%
same,Population Healthy Nuclei (%),[1]; [6],75% and 82%
same,Population Hoechst High Intensity Objects (%),[1]; [6],0%
same,Population Membrane Permeable-Phenotype (%),[1]; [6],2% and 0%
same,Population Mitochondria Different-Phenotype (%),[1]; [6],2% and 0%
same,Population Mitotic Cells (%),[1]; [6],44% and 43%
same,Population Normal (%),[1]; [6],100% and 99%
same,Population Pyknosed Nuclei (%),[1]; [6],14% and 10%
same,Population Tubulin-Different-Phenotype (%),[1]; [6],72% and 90%
same,Population Apoptotic (%),[1]; [7],40% and 73%
same,Population Fragmented Nuclei (%),[1]; [7],16% and 12%
same,Population Healthy Nuclei (%),[1]; [7],67% and 71%
same,Population Hoechst High Intensity Objects (%),[1]; [7],0%
same,Population Membrane Permeable-Phenotype (%),[1]; [7],4% and 2%
same,Population Mitochondria Different-Phenotype (%),[1]; [7],2% and 5%
same,Population Mitotic Cells (%),[1]; [7],60% and 26%
same,Population Normal (%),[1]; [7],100% and 99%
same,Population Pyknosed Nuclei (%),[1]; [7],16%
same,Population Tubulin-Different-Phenotype (%),[1]; [7],88% and 60%
same,Population Apoptotic (%),[1]; [8],77% and 69%
same,Population Healthy Nuclei (%),[1]; [8],72% and 82%
same,Population Hoechst High Intensity Objects (%),[1]; [8],0%
same,Population Membrane Permeable-Phenotype (%),[1]; [8],0% and 2%
same,Population Mitochondria Different-Phenotype (%),[1]; [8],0%
same,Population Mitotic Cells (%),[1]; [8],22% and 30%
same,Population Normal (%),[1]; [8],100%
same,Population Pyknosed Nuclei (%),[1]; [8],12% and 13%
same,Population Tubulin-Different-Phenotype (%),[1]; [8],75% and 93%
same,Population Apoptotic (%),[1]; [9],70% and 84%
same,Population Fragmented Nuclei (%),[1]; [9],16% and 6%
same,Population Healthy Nuclei (%),[1]; [9],32% and 66%
same,Population Hoechst High Intensity Objects (%),[1]; [9],0%
same,Population Membrane Permeable-Phenotype (%),[1]; [9],5% and 4%
same,Population Mitochondria Different-Phenotype (%),[1]; [9],5% and 8%
same,Population Mitotic Cells (%),[1]; [9],30% and 15%
same,Population Normal (%),[1]; [9],100%
same,Population Pyknosed Nuclei (%),[1]; [9],50% and 27%
same,Population Tubulin-Different-Phenotype (%),[1]; [9],89% and 72%
same,Population Apoptotic (%),[2]; [4],39% and 41%
same,Population Fragmented Nuclei (%),[2]; [4],26% and 16%
same,Population Healthy Nuclei (%),[2]; [4],48% and 55%
same,Population Hoechst High Intensity Objects (%),[2]; [4],0%
same,Population Membrane Permeable-Phenotype (%),[2]; [4],8% and 9%
same,Population Mitochondria Different-Phenotype (%),[2]; [4],1% and 2%
same,Population Mitotic Cells (%),[2]; [4],60% and 58%
same,Population Normal (%),[2]; [4],99%
same,Population Pyknosed Nuclei (%),[2]; [4],24% and 28%
same,Population Tubulin-Different-Phenotype (%),[2]; [4],20% and 15%
same,Total Cell Count,[2]; [4],278 and 215
same,Population Apoptotic (%),[2]; [5],47%
same,Population Fragmented Nuclei (%),[2]; [5],19% and 25%
same,Population Healthy Nuclei (%),[2]; [5],53% and 54%
same,Population Hoechst High Intensity Objects (%),[2]; [5],0%
same,Population Membrane Permeable-Phenotype (%),[2]; [5],4% and 8%
same,Population Mitochondria Different-Phenotype (%),[2]; [5],4% and 0%
same,Population Mitotic Cells (%),[2]; [5],52%
same,Population Normal (%),[2]; [5],100%
same,Population Pyknosed Nuclei (%),[2]; [5],26% and 19%
same,Population Tubulin-Different-Phenotype (%),[2]; [5],41% and 42%
same,Total Cell Count,[2]; [5],180 and 245
same,Population Apoptotic (%),[2]; [6],53% and 46%
same,Population Fragmented Nuclei (%),[2]; [6],28% and 10%
same,Population Healthy Nuclei (%),[2]; [6],46% and 64%
same,Population Hoechst High Intensity Objects (%),[2]; [6],1% and 0%
same,Population Membrane Permeable-Phenotype (%),[2]; [6],12% and 4%
same,Population Mitochondria Different-Phenotype (%),[2]; [6],0% and 1%
same,Population Mitotic Cells (%),[2]; [6],46% and 53%
same,Population Normal (%),[2]; [6],98% and 99%
same,Population Pyknosed Nuclei (%),[2]; [6],25% and 24%
same,Population Tubulin-Different-Phenotype (%),[2]; [6],12% and 9%
same,Total Cell Count,[2]; [6],259 and 210
same,Population Apoptotic (%),[2]; [7],65% and 63%
same,Population Fragmented Nuclei (%),[2]; [7],18% and 31%
same,Population Healthy Nuclei (%),[2]; [7],51% and 55%
same,Population Hoechst High Intensity Objects (%),[2]; [7],0%
same,Population Membrane Permeable-Phenotype (%),[2]; [7],4% and 6%
same,Population Mitochondria Different-Phenotype (%),[2]; [7],5% and 0%
same,Population Mitotic Cells (%),[2]; [7],34% and 36%
same,Population Normal (%),[2]; [7],100% and 99%
same,Population Pyknosed Nuclei (%),[2]; [7],29% and 12%
same,Population Tubulin-Different-Phenotype (%),[2]; [7],37% and 27%
same,Total Cell Count,[2]; [7],176 and 264
same,Population Apoptotic (%),[2]; [8],48% and 54%
same,Population Fragmented Nuclei (%),[2]; [8],28% and 14%
same,Population Healthy Nuclei (%),[2]; [8],58% and 75%
same,Population Hoechst High Intensity Objects (%),[2]; [8],1% and 0%
same,Population Membrane Permeable-Phenotype (%),[2]; [8],5% and 6%
same,Population Mitochondria Different-Phenotype (%),[2]; [8],0%
same,Population Mitotic Cells (%),[2]; [8],51% and 45%
same,Population Normal (%),[2]; [8],98% and 99%
same,Population Pyknosed Nuclei (%),[2]; [8],12% and 10%
same,Population Tubulin-Different-Phenotype (%),[2]; [8],10% and 7%
same,Total Cell Count,[2]; [8],259 and 219
same,Population Apoptotic (%),[2]; [9],62% and 68%
same,Population Fragmented Nuclei (%),[2]; [9],13% and 21%
same,Population Healthy Nuclei (%),[2]; [9],63% and 67%
same,Population Hoechst High Intensity Objects (%),[2]; [9],0%
same,Population Membrane Permeable-Phenotype (%),[2]; [9],5% and 1%
same,Population Mitochondria Different-Phenotype (%),[2]; [9],8% and 0%
same,Population Mitotic Cells (%),[2]; [9],37% and 32%
same,Population Normal (%),[2]; [9],100%
same,Population Pyknosed Nuclei (%),[2]; [9],22% and 10%
same,Population Tubulin-Different-Phenotype (%),[2]; [9],36% and 25%
same,Total Cell Count,[2]; [9],163 and 231
same,Population Apoptotic (%),[3]; [4],62% and 67%
same,Population Fragmented Nuclei (%),[3]; [4],5% and 4%
same,Population Healthy Nuclei (%),[3]; [4],80% and 82%
same,Population Hoechst High Intensity Objects (%),[3]; [4],12% and 10%
same,Population Membrane Permeable-Phenotype (%),[3]; [4],2% and 0%
same,Population Mitochondria Different-Phenotype (%),[3]; [4],40% and 39%
same,Population Mitotic Cells (%),[3]; [4],37% and 32%
same,Population Normal (%),[3]; [4],87% and 89%
same,Population Pyknosed Nuclei (%),[3]; [4],13% and 12%
same,Population Tubulin-Different-Phenotype (%),[3]; [4],62% and 57%
same,Total Cell Count,[3]; [4],352 and 438
same,Population Apoptotic (%),[3]; [5],79% and 66%
same,Population Fragmented Nuclei (%),[3]; [5],5% and 4%
same,Population Healthy Nuclei (%),[3]; [5],77%
same,Population Hoechst High Intensity Objects (%),[3]; [5],15% and 9%
same,Population Membrane Permeable-Phenotype (%),[3]; [5],0% and 1%
same,Population Mitochondria Different-Phenotype (%),[3]; [5],60% and 59%
same,Population Mitotic Cells (%),[3]; [5],20% and 33%
same,Population Normal (%),[3]; [5],84% and 90%
same,Population Pyknosed Nuclei (%),[3]; [5],16% and 17%
same,Population Tubulin-Different-Phenotype (%),[3]; [5],80% and 76%
same,Total Cell Count,[3]; [5],304 and 297
same,Population Apoptotic (%),[3]; [6],66% and 56%
same,Population Fragmented Nuclei (%),[3]; [6],8% and 11%
same,Population Healthy Nuclei (%),[3]; [6],78% and 74%
same,Population Hoechst High Intensity Objects (%),[3]; [6],15% and 23%
same,Population Membrane Permeable-Phenotype (%),[3]; [6],1%
same,Population Mitochondria Different-Phenotype (%),[3]; [6],41% and 42%
same,Population Mitotic Cells (%),[3]; [6],33% and 43%
same,Population Normal (%),[3]; [6],84% and 76%
same,Population Pyknosed Nuclei (%),[3]; [6],12% and 14%
same,Population Tubulin-Different-Phenotype (%),[3]; [6],68% and 67%
same,Total Cell Count,[3]; [6],305 and 394
same,Population Apoptotic (%),[3]; [7],72% and 60%
same,Population Fragmented Nuclei (%),[3]; [7],3% and 6%
same,Population Healthy Nuclei (%),[3]; [7],78% and 74%
same,Population Hoechst High Intensity Objects (%),[3]; [7],14%
same,Population Membrane Permeable-Phenotype (%),[3]; [7],2% and 1%
same,Population Mitochondria Different-Phenotype (%),[3]; [7],57% and 64%
same,Population Mitotic Cells (%),[3]; [7],27% and 39%
same,Population Normal (%),[3]; [7],85%
same,Population Pyknosed Nuclei (%),[3]; [7],18%
same,Population Tubulin-Different-Phenotype (%),[3]; [7],79% and 82%
same,Total Cell Count,[3]; [7],233 and 255
same,Population Apoptotic (%),[3]; [8],71% and 74%
same,Population Fragmented Nuclei (%),[3]; [8],14% and 9%
same,Population Healthy Nuclei (%),[3]; [8],63% and 76%
same,Population Hoechst High Intensity Objects (%),[3]; [8],20% and 31%
same,Population Membrane Permeable-Phenotype (%),[3]; [8],1% and 3%
same,Population Mitochondria Different-Phenotype (%),[3]; [8],37% and 25%
same,Population Mitotic Cells (%),[3]; [8],28% and 25%
same,Population Normal (%),[3]; [8],79% and 68%
same,Population Pyknosed Nuclei (%),[3]; [8],21% and 14%
same,Population Tubulin-Different-Phenotype (%),[3]; [8],72% and 67%
same,Total Cell Count,[3]; [8],307 and 445
same,Population Apoptotic (%),[3]; [9],65% and 57%
same,Population Fragmented Nuclei (%),[3]; [9],7%
same,Population Healthy Nuclei (%),[3]; [9],72% and 73%
same,Population Hoechst High Intensity Objects (%),[3]; [9],23% and 14%
same,Population Membrane Permeable-Phenotype (%),[3]; [9],0%
same,Population Mitochondria Different-Phenotype (%),[3]; [9],46% and 63%
same,Population Mitotic Cells (%),[3]; [9],34% and 42%
same,Population Normal (%),[3]; [9],76% and 85%
same,Population Pyknosed Nuclei (%),[3]; [9],20% and 19%
same,Population Tubulin-Different-Phenotype (%),[3]; [9],80% and 73%
same,Total Cell Count,[3]; [9],260 and 244
